Data published in ChEMBL document CHEMBL1123610, “Synthesis and antineoplastic activity of 1a-formyl and 1a-thioformyl derivatives of mitomycin C and 2-methylaziridine” (1987).

Tests used:
P388 [1] = assay: In vivo antineoplastic activity against P388 leukemia; assay type: functional, Mus musculus
Outline: (§1)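 Murine P388 lymphocytic leukemia screen, with tumor implanted ip and drug given ip. Response is %T/C = (median survival of treated / median survival of control) × 100, reported at the optimal dose per dose in mg/kg. Mitomycin C was run concurrently. MED is the lowest mg/kg per dose that reaches the criterion %T/C.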

P388 [2] = assay: In vivo antineoplastic activity of mitomycin C sample run concurrently against P388 leukemia screen (optimal dosage); assay type: functional, Mus musculus; outline: as §1
P388 [3] = assay: In vivo antineoplastic activity against P388 leukemia screen inoculated intraperitoneally expressed as minimum effective dose; assay type: functional; conditions: Mus musculus, P388, ip; read-out: MED; outline: as §1
B16 [4] = assay: In vivo antineoplastic activity against B16 melanoma screen inoculated subcutaneously. Value in parenthesis indicates the optimal dosage
B16 [5] = assay: In vivo antineoplastic activity of mitomycin C sample run concurrently against B16 melanoma screen (optimal dosage); assay type: functional, Mus musculus
Outline: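 Murine B16 melanoma test, with tumor implanted sc and treatment given iv. Activity is %T/C = (median survival of treated / median survival of untreated control) × 100, reported at the optimal dose in mg/kg per dose. A mitomycin C sample was run alongside. MED is the minimum mg/kg per dose meeting the activity criterion for %T/C.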

B16 [6] = assay: In vivo antineoplastic activity against B16 melanoma screen inoculated subcutaneously expressed as minimum effective dose
B16 [7] = assay: In vivo antineoplastic activity against B16 melanoma screen inoculated intraperitoneally expressed as minimum effective dose; assay type: functional, Mus musculus
B16 [8] = assay: In vivo antineoplastic activity against B16 melanoma screen inoculated intraperitoneally. Value in parenthesis indicates the optimal dosage; assay type: functional, Mus musculus

SMILES	T/C (P388 [1]) [%]	T/C (P388 [2]) [%]	minimal effective dose (P388 [3]) [mg/kg]	T/C (B16 [4]) [%]	T/C (B16 [5]) [%]	MED (B16 [6])	MED (B16 [7])	T/C (B16 [8]) [%]
CNC(=S)N1[C@H]2CN3C4=C(C(=O)C(N)=C(C)C4=O)[C@@H](COC(N)=O)[C@@]3(OC)[C@@H]21	95	152						
CO[C@@]12[C@H](COC(N)=O)C3=C(C(=O)C(C)=C(N)C3=O)N1C[C@H]1[C@H]2N1C(=S)SC	122	>333						
CO[C@@]12[C@H](COC(N)=O)C3=C(C(=O)C(C)=C(N)C3=O)N1C[C@H]1[C@H]2N1C(=O)SC	132	142	12.8					
COC(=O)N1[C@H]2CN3C4=C(C(=O)C(N)=C(C)C4=O)[C@@H](COC(N)=O)[C@@]3(OC)[C@@H]21	194	275	3.2	165	147	6.4		
CNC(=O)N1[C@H]2CN3C4=C(C(=O)C(N)=C(C)C4=O)[C@@H](COC(N)=O)[C@@]3(OC)[C@@H]21	121	142						
CO[C@@]12[C@H](COC(N)=O)C3=C(C(=O)C(C)=C(N)C3=O)N1C[C@H]1[C@H]2N1C(=O)Sc1ccccc1	200	275	1.6	156	147	1.6		
CO[C@@]12[C@H](COC(N)=O)C3=C(C(=O)C(C)=C(N)C3=O)N1C[C@H]1[C@H]2N1/C(S)=N\c1ccccc1	127	200	2.56					
CO[C@@]12[C@H](COC(N)=O)C3=C(C(=O)C(C)=C(N)C3=O)N1C[C@H]1[C@H]2N1C(=S)Oc1ccccc1	162	152	51.2					
CO[C@@]12[C@H](COC(N)=O)C3=C(C(=O)C(C)=C(N)C3=O)N1C[C@H]1[C@H]2N1C(=S)Sc1ccccc1	167	172	12.8					
CO[C@@]12[C@H](COC(N)=O)C3=C(C(=O)C(C)=C(N)C3=O)N1C[C@H]1[C@H]2N1C(=O)Oc1ccccc1	194	275	1.6		147		3.2	165
CO[C@@]12[C@H](COC(N)=O)C3=C(C(=O)C(C)=C(N)C3=O)N1C[C@H]1[C@H]2N1C(=O)Nc1ccccc1	116	142						
